Measurements reported in ChEMBL document CHEMBL1144418, “Structure-activity relationships of fluorinated lysophosphatidic acid analogues” (J Med Chem, 2005).

Biological target: T1, Lysophosphatidic acid receptor 3 (Homo sapiens, UniProt Q9UBY5)
T1 sequence (Q9UBY5 whole entry): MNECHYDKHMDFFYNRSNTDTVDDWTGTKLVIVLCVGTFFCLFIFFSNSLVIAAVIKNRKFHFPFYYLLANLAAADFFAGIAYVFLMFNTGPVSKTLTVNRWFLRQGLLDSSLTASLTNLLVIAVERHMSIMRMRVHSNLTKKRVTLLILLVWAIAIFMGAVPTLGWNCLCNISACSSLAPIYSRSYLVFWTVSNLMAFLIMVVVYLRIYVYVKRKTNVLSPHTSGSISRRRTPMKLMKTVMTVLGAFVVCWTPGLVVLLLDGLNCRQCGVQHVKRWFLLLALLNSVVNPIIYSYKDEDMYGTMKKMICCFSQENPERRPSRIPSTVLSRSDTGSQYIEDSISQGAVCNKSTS
Assay: Agonistic activity as increased intracellular calcium level by human LPA3 receptor expressed in Sf9 cells
Format: functional
Procedure, shortened: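 Sf9 insect cells infected with baculovirus encoding human LPA3, harvested 48 h post-infection, washed in MES-buffered saline (pH 6.2, 0.1% fatty acid-free BSA, 10 mM CaCl2), loaded with Fura-2 AM 45 min, resuspended at 10^6 cells/mL; ligand-evoked fluorescence at 27 °C in quartz cuvettes, excitation 340/380 nm, emission 500 nm, recorded before and after ligand addition; EC50 from concentration-response.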

Row | Structure (SMILES) | EC50 [nM]
1 | CCCCCCCC/C=C/CCCCCCCC(=O)OC[C@H](CC(F)P(=O)(O)O)OC (stereo partly drawn) | 20
2 | CCCCCCCCCCCCCCCC(=O)OC[C@H](O)CC(F)P(=O)(O)O (stereo partly drawn) | > 10000
3 | CCCCCCCC/C=C/CCCCCCCC(=O)O[C@H](COP(=O)(O)O)CC(F)F | > 10000
4 | CCCCCCCC/C=C/CCCCCCCC(=O)OC[C@@H](O)CC(F)P(=O)(O)O (stereo partly drawn) | 0.5
5 | CCCCCCCCCCCCCCCC(=O)OC[C@@H](O)CC(F)P(=O)(O)O (stereo partly drawn) | 20
6 | CCCCCCCCCCCCCCCC(=O)O[C@H](COC)CC(F)P(=O)(O)O (stereo partly drawn) | ~10000
7 | CCCCCCCC/C=C/CCCCCCCC(=O)O[C@H](COP(=O)(O)O)C(F)F | > 10000
8 | CCCCCCCCCCCCCCCC(=O)OC[C@H](CC(F)P(=O)(O)O)OC (stereo partly drawn) | > 10000
9 | CCCCCCCC/C=C/CCCCCCCC(=O)O[C@H](COC)COP(O)(O)=S | ~5000
10 | CCCCCCCC/C=C/CCCCCCCC(=O)OC[C@H](O)CC(F)(F)P(=O)(O)O | ~1000
11 | CCCCCCCC/C=C/CCCCCCCC(=O)OC[C@H](O)CC(F)P(=O)(O)O (stereo partly drawn) | 500
12 | CCCCCCCC/C=C/CCCCCCCC(=O)OC[C@@H](O)CC(F)(F)P(=O)(O)O | 500
13 | CCCCCCCC/C=C/CCCCCCCC(=O)O[C@H](COC)CC(F)P(=O)(O)O (stereo partly drawn) | 5
14 | CCCCCCCC/C=C/CCCCCCCC(=O)OC(CF)COP(=O)(O)O (single isomer, unassigned; form 1) | ~10
15 | CCCCCCCC/C=C/CCCCCCCC(=O)OC(CF)COP(=O)(O)O (single isomer, unassigned; form 2) | ~200

Next, values leading:

Row | EC50 [nM] | Structure (SMILES)
16 | > 10000 | CCCCCCCCCCCCCCCC(=O)OC[C@@H](F)COP(=O)(O)O
17 | > 10000 | CCCCCCCCCCCCCCCC(=O)OC[C@H](F)COP(=O)(O)O
18 | > 10000 | CCCCCCCC/C=C/CCCCCCCC(=O)OC[C@@H](F)COP(=O)(O)O
19 | > 10000 | CCCCCCCCCCCCCCCC(=O)O[C@H](COP(=O)(O)O)CC(F)F
20 | > 10000 | CCCCCCCCCCCCCCCC(=O)O[C@H](COP(=O)(O)O)C(F)F
21 | ~1000 | CCCCCCCC/C=C/CCCCCCCC(=O)OC[C@H](F)COP(=O)(O)O
22 | ~3000 | CCCCCCCCCCCCCCCC(=O)OC(CF)COP(=O)(O)O (single isomer, unassigned)
23 | > 10000 | CCCCCCCCCCCCCCCC(=O)OCC(O)COP(=O)(O)O (stereo not drawn) [PALMITOYL]
